Data on 26 compounds can be found in ChEMBL document CHEMBL4033620, “Design, synthesis and biological evaluation of quinoline derivatives as HDAC class I inhibitors” (Eur J Med Chem, 2017).

In experiment [1] the target is Histone deacetylase (HDAC1 and HDAC2) (Homo sapiens, UniProt Q13547+Q92769). Briefly: Inhibition of HDAC1/2 in human HeLa cell nuclear extract using COLOR DE LYS as substrate pretreated for 5 mins followed by substrate addition measured after 30 mins by UV-absorption method. Type of experiment: cell-based.
The subject of experiment [2] is MOLT-4. Put plainly: Antiproliferative activity against human MOLT4 cells after 48 hrs by MTT assay. Type of experiment: functional, cell-based. The settings on record: MOLT-4, 48 h.
In experiment [3] the test system is HEL. Put plainly: Antiproliferative activity against human HEL cells after 48 hrs by MTT assay. Type of experiment: functional, cell-based.
Experiment [4] concerns K562. Put plainly: Antiproliferative activity against human K562 cells after 48 hrs by MTT assay. The following applies: K562, 48 h. Type of experiment: functional, cell-based.
Experiment [5] deals with PC-3. Briefly: Antiproliferative activity against human PC3 cells after 48 hrs by MTT assay. Type of experiment: functional, cell-based. The following applies: PC-3, 48 h. A digest of the protocol:
(§1)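 Cells grown in RPMI1640 with 10% FBS at 37°C, 5% CO2. Seeded at 4000–5000 cells/well for 8 h, then exposed to a range of compound concentrations for 48 h. 0.5% MTT solution added for 4 h, formazan dissolved in DMSO, absorbance read at 570 nm. IC50 derived from inhibition ratios, given as mean ± standard deviation of two or three separate determinations.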

In experiment [6] the test system is HeLa. Put plainly: Antiproliferative activity against human HeLa cells after 48 hrs by MTT assay. Format: functional, cell-based. Put shortly: as §1

Take `O=C(NO)c1ccc(CNCc2ccc3cc(Br)ccc3n2)cc1`: the half-maximal inhibitory concentration (IC50) in experiment [1] is given as more than 1000 nM.
With `COc1cccc2ccc(CNCc3ccc(/C=C/C(=O)NO)cc3)nc12`, the 50% inhibitory concentration (IC50) in experiment [1] stood at 206 nM; in experiment [2] it was 190 nM; in experiment [3], 220 nM; in experiment [4], 750 nM; in experiment [5] it was 4600 nM; in experiment [6], 3330 nM.
`COc1ccc2nc(CN(C(=O)Cc3ccc(/C=C/C(=O)NO)cc3)c3ccccc3)ccc2c1`: in experiment [1], the half-maximal inhibitory concentration (IC50) is reported as 560 nM.
Still for that read-out and setting: for `O=C(/C=C/c1ccc(C(=O)N(Cc2ccc3ccccc3n2)c2ccc(Br)cc2)cc1)NO` the value was more than 1000 nM; for `O=C(/C=C/c1ccc(CN(Cc2ccccc2)Cc2ccc3cc(Br)ccc3n2)cc1)NO`, more than 1000 nM; for `CCCCCCN(Cc1cccc(/C=C/C(=O)NO)c1)Cc1ccc2cc(Br)ccc2n1`, more than 1000 nM.
Still for that read-out and setting: for `O=C(NO)c1ccc(CNCc2ccc3cccc(Cl)c3n2)cc1` the value was more than 1000 nM; for `O=C(/C=C/c1ccc(C(=O)N(Cc2ccc3ccccc3n2)c2ccccc2)cc1)NO`, more than 1000 nM.
In the case of `COc1ccc2nc(CNCc3ccc(/C=C/C(=O)NO)cc3)ccc2c1`, the IC50 in experiment [1] turned out to be 236 nM; in experiment [2], 230 nM; in experiment [3] it was 130 nM; in experiment [4] it was 690 nM; in experiment [5], 3700 nM; in experiment [6], 2680 nM.
Consider `O=C(/C=C/c1ccc(CNCc2ccc3cc(Br)ccc3n2)cc1)NO`, for which, in experiment [1], the IC50 was determined as 375 nM.
`O=C(/C=C/c1ccc(CN(Cc2ccccc2)Cc2ccc3ccccc3n2)cc1)NO`: in experiment [1], the IC50 is listed as more than 1000 nM.
Consider `O=C(NO)c1ccc(CN(Cc2ccccc2)Cc2ccc3ccccc3n2)cc1`, for which the IC50 in experiment [1] was found to be 836 nM.
`COc1cccc2ccc(CN(C(=O)c3ccc(/C=C/C(=O)NO)cc3)c3ccccc3)nc12`: in experiment [1], the IC50 stood at 724 nM.
Turning to `O=C(/C=C/c1ccc(CNCc2ccc3cc(Cl)ccc3n2)cc1)NO`, the IC50 amounted to 305 nM in experiment [1]; 250 nM in experiment [2]; 220 nM in experiment [3]; 720 nM in experiment [4]; 4350 nM in experiment [5]; 3030 nM in experiment [6].
With `O=C(/C=C/c1cccc(CNCc2ccc3cc(Br)ccc3n2)c1)NO`, in experiment [1], the IC50 is 559 nM.
With `COc1ccc(N(Cc2ccc3cccc(Cl)c3n2)C(=O)c2ccc(/C=C/C(=O)NO)cc2)cc1`, in experiment [1], the IC50 is given as more than 1000 nM.
In the case of `O=C(/C=C/c1ccc(C(=O)N(Cc2ccc3cc(Br)ccc3n2)c2ccccc2)cc1)NO`, in experiment [1], the half-maximal inhibitory concentration (IC50) is given as more than 1000 nM.
With `O=C(/C=C/c1ccc(CN(Cc2ccccc2)Cc2ccc3cc(Cl)ccc3n2)cc1)NO`, the half-inhibitory concentration (IC50) in experiment [1] is listed as more than 1000 nM.
`O=C(NO)c1ccc(CNCc2ccc3ccccc3n2)cc1`: the IC50 in experiment [1] was more than 1000 nM.
As to `COc1ccc2nc(CN(Cc3ccccc3)Cc3ccc(/C=C/C(=O)NO)cc3)ccc2c1`, the half-inhibitory concentration (IC50) in experiment [1] is given as more than 1000 nM.
Same read-out and setting: for `O=C(/C=C/c1cccc(CN(Cc2ccccc2)Cc2ccc3cc(Br)ccc3n2)c1)NO` the value was more than 1000 nM; for `O=C(/C=C/c1ccc(CC(=O)N(Cc2ccc3cc(Br)ccc3n2)c2ccccc2)cc1)NO`, more than 1000 nM; for `CCCCCCN(Cc1ccc(/C=C/C(=O)NO)cc1)Cc1ccc2cc(Br)ccc2n1`, more than 1000 nM.
Consider `COc1ccc(N(Cc2ccc3ccccc3n2)C(=O)c2ccc(/C=C/C(=O)NO)cc2)cc1`, for which, in experiment [1], the IC50 worked out at 744 nM.
For `COc1ccc2nc(CNCc3ccc(C(=O)NO)cc3)ccc2c1`, the IC50 in experiment [1] is on record as more than 1000 nM.
For the compound `O=C(/C=C/c1ccc(CC(=O)N(Cc2ccc3ccccc3n2)c2ccccc2)cc1)NO`, in experiment [1], the IC50 amounted to 720 nM.
